Measured values published in PubChem BioAssay AID617 (SRMLSC, 2007).

Test system: E. coli BW25113 ΔtolC growth inhibition, OD615
Experiment: E. coli ΔtolC antibacterial growth inhibition – strain BW25113 ΔtolC::kan, dose response (AID 617);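 also: growth read after 20 h at 37 °C with compound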
Method in brief: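 Test system: E. coli BW25113 ΔtolC::kan bacteria | Amount: 1:1000 diluted subculture inoculum | Medium: LB plus kanamycin | Timing: 20 h exposure at 37 °C | Signal: Absorbance at 615 nm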

Structure (SMILES)	IC50
CCCc1nc(SC2CCCC2)c2c(=O)n(C)c(=O)n(C)c2n1	13.6 µM
CC(C)COC(=O)NCCOC(=O)Nc1cccc(Cl)c1	19.6 µM
COc1ccc2nc(N3CCC(C)CC3)c(C#N)cc2c1	28.9 µM
COc1ccc(-c2nnc(SCc3cc(C)cc(C)c3)o2)cc1	6.77 µM
O=C(Nc1nnc(-c2ccc(Cl)cc2)o1)c1ccccc1Br	0.4 µM
C=C(C)COc1ccc(-c2ncncc2Oc2ccc(OC)cc2)c(O)c1	14 µM
CCCOc1ccccc1NC(=O)c1c(-c2ccccc2)noc1C	15.1 µM
CC(C)C[C@H](NC(=O)OC(C)(C)C)c1nnc(SCc2cccc(F)c2)o1	11.9 µM
CCOc1ccc(N(CC(=O)Nc2cccc(OC)c2)S(=O)(=O)c2c(C)noc2C)cc1	22.8 µM
O=C(O)CCC(=O)N1CCc2cc(S(=O)(=O)N3CCC(Cc4ccccc4)CC3)ccc21	1.06 µM
COc1ccc(OC)c(C(=O)COC(=O)c2cc(C)oc2C)c1	25.1 µM
c1csc(-c2noc(COc3ccc4c(c3)CCCC4)n2)c1	18.4 µM
CCOC(=O)c1c(C)oc2ccc(NS(=O)(=O)c3ccc4c5c(cccc35)C(=O)N4)cc12	16.3 µM
CC(OC(=O)c1ccccc1NCc1ccco1)C(=O)Nc1ncc(Cl)cc1Cl (configuration not stated)	39.1 µM
CCSc1oc(-c2ccccc2)nc1S(=O)(=O)c1ccccc1	11.1 µM
Brc1cc(Br)c2ncnc(N3CCCCC3)c2c1	34.6 µM
Cc1cc(N2CCN(c3ccccc3)CC2)nc(-n2nc(C)cc2C)n1	7.6 µM
COc1ccc(Cn2c(=O)sc3ccccc32)cc1	61.7 µM
O=C(Cn1c(C(=O)NCc2ccco2)cc2sccc21)c1ccccc1	24.6 µM
Cc1cc(NC(=O)COC(=O)C(Nc2ccc(C(F)(F)F)cc2Cl)C(C)C)no1 (configuration not stated)	5.37 µM
Cc1ccc(Nc2cc(C)nn2-c2nc(C)cc(=O)[nH]2)cc1	0.18 µM
Cc1ccc(CN2CCSc3ccc(C(=O)N4CCN(c5ncccn5)CC4)cc32)cc1	17 µM
CCOC(=O)C1CCCN(c2ncnc3c2cnn3-c2ccc(Cl)cc2)C1 (configuration not stated)	9.92 µM

Structure (SMILES)	IC50
CCOc1cc(-c2c(C#N)c(N)nc3c2CCCC3C)ccc1O (configuration not stated)	6.26 µM
CCOC(=O)c1c(-c2ccccc2)nnn1-c1nc(OCC)nc(N2CCCCC2)n1	20.7 µM
COc1ccc2nc(NC(=O)C3CCCN(S(=O)(=O)c4cccs4)C3)sc2c1 (configuration not stated)	26 µM
Cc1cc(C)n(-c2nc(SCC(=O)N3CCCC3)c3c4c(sc3n2)CCCC4)n1	23.9 µM
COc1ccc(S(=O)(=O)Nc2ccc(S(=O)(=O)N3CCCCC3)cc2)cc1	15 µM
COc1ccc(-c2cnc(SCC(=O)Nc3cc(C)on3)n2Cc2ccco2)cc1	35.7 µM
O=C(Nc1ccccc1)Nc1ccc(S(=O)(=O)N2CCCCC2)cc1	10.3 µM
COc1ccc(C2c3sc(=O)[nH]c3SC3C4CCC(C4)C23)cc1 (configuration not stated)	10 µM
CCOC(=O)c1c(-c2ccc(OC)cc2)oc2ccc(OC(=O)N(C)C)cc12	12.9 µM
Cc1cccc(N2CCN(C(=O)c3ccc(NS(=O)(=O)c4c(C)noc4C)cc3)CC2)c1C	16.2 µM
COc1cccc(N2CCN(CC(=O)Nc3nc4c(s3)CC(C)CC4)CC2)c1 (configuration not stated)	10.4 µM
Cc1oc2c(CN3CCOCC3)c(O)ccc2c(=O)c1-c1ccc(Br)cc1	2.83 µM
CCOC(=O)c1cnc(-n2nc(C)cc2C)nc1Nc1ccc(N(C)C)cc1	13.7 µM
N#Cc1c(NC(=O)c2ccc(Br)o2)n(-c2ccccc2)c2nc3ccccc3nc12	15.3 µM
COC(=O)CNS(=O)(=O)c1ccc(Cc2ccc(S(=O)(=O)NCC(=O)OC)cc2)cc1	1.29 µM
Cc1cccc(Cn2c(=O)c3c(nc4n3CCCN4Cc3ccccc3)n(C)c2=O)c1	20 µM
COC(=O)c1cc(C(=O)CSc2nc(C)cc(C)n2)ccc1O	4.31 µM
COc1ccc(-c2noc(CCC(=O)N(C)c3cccc(C)c3)n2)cc1	22.7 µM
Cc1noc(C)c1COC(=O)c1cc(C)n(-c2ccccc2)c1C	11.5 µM
Cc1ccc(C(C(=O)NC2CCCC2)N(Cc2cccs2)C(=O)CNC(=O)c2cccs2)o1 (configuration not stated)	22.3 µM
O=S(=O)(Nc1cccc2ncccc12)c1cccs1	5.24 µM
COc1cc(-c2nc(Cc3ccccc3Cl)no2)cc(OC)c1OC	11.5 µM
O=C(Nc1ccc2c(c1)OCO2)c1ccc(COc2ccc3c(c2)CCC3)o1	7.79 µM

Structure (SMILES)	IC50
O=C(CS(=O)(=O)c1ccccc1)Nc1nc(-c2ccccc2)cs1	8.07 µM
CCCCN1C(=O)NC(=O)C2(Cc3c(nc4c(C)cccn4c3=O)N3CCc4ccccc4C32)C1=O (configuration not stated)	3.2 µM
O/N=C(\c1ccc(Cl)cc1)c1cc2ccccc2o1	5.7 µM
Clc1ccc(OCCN2CCN(c3ncnc4sccc34)CC2)cc1	16.1 µM
CCNc1nc(SCc2ccccc2)nc(N2CCOCC2)n1	17.8 µM
COc1ccc(-c2nc(-c3cccs3)c(-c3cccs3)[nH]2)cc1O	6.09 µM
O=C(Nc1ccc2c(c1)CCC2)C1COc2ccccc2O1 (configuration not stated)	12.2 µM
N#Cc1c(NC(=O)CSc2n[nH]c(Cc3ccccc3)n2)oc(-c2ccccc2)c1-c1ccccc1	7.4 µM
CCc1c(O)nc(SCc2ccccc2)n(C(C)CC)c1=O (configuration not stated)	4.28 µM
CCOC(=O)c1c(C)n(C)c2ccc(OCC(O)Cn3nc(C)c(Br)c3C)cc12 (configuration not stated)	5.74 µM
CC(C)c1nc(N2CCN(C(=O)c3ccco3)CC2)c2c3c(sc2n1)CCCC3	13.6 µM
CC1CCCCC1n1c(=S)[nH]c2ccccc2c1=O (configuration not stated)	5.91 µM
CCOc1ccc2nc(NC(=O)CN3CCC(n4nnc5cc(F)ccc54)CC3)sc2c1	15.4 µM
Cc1cccc(N2CCN(C(=O)C34CC5CC(CC(C5)C3)C4)CC2)c1C	19.6 µM
CCOC(=O)c1ccccc1NC(=O)c1c(F)c(F)c(F)c(F)c1F	23 µM
N#Cc1c(NC(=O)c2ccc(Cn3cc(Br)cn3)o2)sc2c1CCCCCC2	11.5 µM
Cc1csc(NC(=O)C2CCCN(S(=O)(=O)c3ccc(Br)s3)C2)n1 (configuration not stated)	12.2 µM
O=C(Nc1nc(-c2ccccn2)cs1)c1ccc(Cl)s1	0.13 µM
CCc1nc2ccccc2c(=O)n1NC(=O)c1c(O)c2ccccc2[nH]c1=O	5.7 µM
O=C(c1ccc(COc2ccccc2Br)o1)N1CCCCCC1	98.8 µM
COc1ccc(C(=O)Nc2nc(-c3cccs3)cs2)cc1	8.14 µM
CC1(C)Cc2c(c(N3CCCC3)nc3sc4c(N5CCN(CCO)CC5)ncnc4c23)CO1	18.1 µM
Clc1ccc2nc(CN3CCCc4ccccc43)cn2c1	25.8 µM

Structure (SMILES)	IC50
c1ccc(Nc2nc(-c3cccs3)cs2)nc1	12.9 µM
Fc1ccc(Br)cc1C1C=C(c2ccc(Br)s2)Nc2ncnn21 (configuration not stated)	5.22 µM
CC1CCCN(S(=O)(=O)c2ccc(C(=O)Nc3nnc(-c4ccccc4Cl)o3)cc2)C1 (configuration not stated)	0.41 µM
[O-][N+]1=c2ccc(Nc3ccccc3)cc2=NC12CCCCC2	15.3 µM
COc1cc(-c2nc(-c3cccc(C)c3)no2)cc(OC)c1OC	12.2 µM
O=C(Nc1cccc(-c2nnc(-c3ccccc3)o2)c1)c1ccc(Br)o1	5.69 µM
Cc1ccc(Cl)cc1N1CCN(C(=O)c2ccc(NS(=O)(=O)c3c(C)noc3C)cc2)CC1	29.4 µM
COc1ccccc1-c1noc(CCC(=O)Nc2cccc(C(F)(F)F)c2)n1	15.9 µM
Cc1cc(Cl)cc(C)c1OCCCCn1ccnc1	15 µM
CNc1ccc(C(O)(C(F)(F)F)C(F)(F)F)cc1C(O)(C(F)(F)F)C(F)(F)F	6.95 µM
CC1CN(c2oc(COc3ccc(Cl)cc3Cl)nc2C#N)CC(C)O1 (configuration not stated)	10.3 µM
CCC(C(=O)Nc1ccccc1OC)n1c(C(=O)OC)cc2ccsc21 (configuration not stated)	10.9 µM
Cc1cc(C)c(O)c(-c2cc(C(=O)Nc3ccc(S(=O)(=O)N4CCOCC4)cc3)[nH]n2)c1	6.03 µM
Cc1cccc(Cc2c(C)nc3c(C(=O)NCc4ccco4)cnn3c2C)c1	49.6 µM
CCCCCCc1ccc(-c2ncc(N)cn2)cc1	16.6 µM
CC1CC(C)CN(C(=O)CSc2nnc(-c3ccc(Cl)s3)o2)C1 (configuration not stated)	17.4 µM
O=c1c2cc3ccccc3n2cnn1Cc1ccccc1F	17.2 µM
N#Cc1cn(Cc2cccc(Cl)c2)c2ccccc12	7.45 µM
Fc1cccc(Cl)c1Cn1nnc(-c2ccc3c(c2)OCO3)n1	20.3 µM
CCOc1ccc(NS(=O)(=O)c2ccc(SC)cc2)cc1	6.84 µM
CC(=O)Nc1nc2ccccc2n1Cc1ccccc1C	18.1 µM
Brc1cccc(C2CC(c3ccccc3)n3nnnc3N2)c1 (configuration not stated)	23.7 µM
COc1ccccc1-c1cc(C(=O)NC(C)c2ccccc2)no1 (configuration not stated)	37.7 µM

Structure (SMILES)	IC50
Cc1ccc(CN2C(=O)NC(=O)C3(Cc4c(nc5ccccn5c4=O)N4CCCCCC43)C2=O)cc1 (configuration not stated)	22.2 µM
CCn1c(=N)n(CC(=O)C23CC4CC(CC(C4)C2)C3)c2ccccc21	13 µM
COc1ccc(-c2cc(C(=O)N3CCc4ccccc4C3)no2)cc1OC	16.6 µM
CCN1/C(=C(\O)c2ccccc2)C(=O)c2ccccc2S1(=O)=O	4.56 µM
CCn1cc(Br)c(C(=O)Nc2ccc(C(=O)OC(C)C)cc2)n1	12.3 µM
O=c1c2ccccc2n(Cc2ccc(F)cc2)c(=O)n1C1CCCC1	9.26 µM
CCOc1ccc(OCCSc2nnnn2C2CCCCC2)cc1	14.5 µM
CCCn1c(SCC(=O)Nc2ccccc2N2CCCCC2)nc2c1c(=O)n(C)c(=O)n2C	11.7 µM
Cn1c(CSc2nnc(SCc3ccccc3)s2)nc2ccccc21	22.5 µM
O=C(c1ccco1)N1CCN(c2c(-c3ccccc3)c3cc(Cl)ccc3[nH]c2=O)CC1	24 µM
c1ccc(-c2noc(-c3cccc4ccccc34)n2)cc1	101 µM
O=C(CSc1nc(O)c(C2CCCCC2)c(=O)[nH]1)Nc1ccc(Cl)cc1	8.66 µM
COc1ccc(S(=O)(=O)Nc2ccccc2C(=O)NCc2ccco2)cc1Br	9.63 µM
CCCCOC(=O)CSc1nnc(-c2ccc(Cl)cc2Cl)o1	19.4 µM
O=C1CN(C(=O)c2ccc(Br)o2)C(c2ccccc2)c2cc(Cl)ccc2N1 (configuration not stated)	15.6 µM
O=C1NC(Nc2nc3ccccc3s2)(C(F)(F)F)C(=O)N1C1CCCCC1 (configuration not stated)	5.74 µM
O=C(Nc1nc(-c2ccccc2)cs1)c1cccs1	5.9 µM
c1ccc2oc(SCc3nc4ccccc4s3)nc2c1	29.1 µM
CCOc1ccccc1C(=O)NC(C(=O)OCC(=O)Nc1nnc(-c2ccccc2)o1)C(C)C (configuration not stated)	7.68 µM
O=C(Nc1ccc(N2CCN(C(=O)c3ccco3)CC2)c(Cl)c1)c1cccs1	12.3 µM
